Nine compounds from ChEMBL document CHEMBL3627693, “Novel aminotetrazole derivatives as selective STAT3 non-peptide inhibitors” (Eur J Med Chem, 2015) can be followed below.

Calls of active or inactive are those of the source. The calls are words filed in the database; no cut-off is given here.

One series relates to HeLa. Nature of the series: Cytotoxicity against human HeLa cells at 50 uM. The class given is cell-based.
Series [1] concerns the target T1, Signal transducer and activator of transcription 3 (Homo sapiens, UniProt P40763). The series can be described thus: Inhibition of STAT3 (unknown origin) expressed in Oncostatin M induced human HeLa cells at 50 uM incubated for 1 hr by luciferase reporter gene assay. The format is cell-based.
The target of series [2] is T2, Signal transducer and activator of transcription 1-alpha/beta (Homo sapiens) (UniProt P42224).
T2 sequence (whole entry): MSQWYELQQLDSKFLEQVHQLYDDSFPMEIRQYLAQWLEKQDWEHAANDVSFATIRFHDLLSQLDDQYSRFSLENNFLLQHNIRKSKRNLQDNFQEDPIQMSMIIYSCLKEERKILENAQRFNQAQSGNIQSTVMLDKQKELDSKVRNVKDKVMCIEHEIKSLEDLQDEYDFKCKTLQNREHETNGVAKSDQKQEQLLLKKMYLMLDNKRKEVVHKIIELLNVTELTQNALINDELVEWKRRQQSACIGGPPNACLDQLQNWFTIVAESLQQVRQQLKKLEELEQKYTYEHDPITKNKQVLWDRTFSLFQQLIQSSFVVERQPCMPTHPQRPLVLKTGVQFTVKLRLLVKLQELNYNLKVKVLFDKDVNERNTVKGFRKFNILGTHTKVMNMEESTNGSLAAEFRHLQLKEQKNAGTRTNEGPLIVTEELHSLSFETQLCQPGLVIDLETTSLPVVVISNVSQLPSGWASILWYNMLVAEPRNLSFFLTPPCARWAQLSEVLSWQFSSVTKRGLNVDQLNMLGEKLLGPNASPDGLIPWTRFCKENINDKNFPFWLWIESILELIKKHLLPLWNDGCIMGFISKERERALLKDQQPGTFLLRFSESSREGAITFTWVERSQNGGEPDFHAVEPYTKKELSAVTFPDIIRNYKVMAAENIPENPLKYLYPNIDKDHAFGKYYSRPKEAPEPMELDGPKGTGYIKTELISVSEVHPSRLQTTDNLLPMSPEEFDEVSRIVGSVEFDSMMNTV
Nature of the series: Inhibition of STAT1 (unknown origin) expressed in IFN-gamma induced human HeLa cells at 50 uM incubated for 1 hr by luciferase reporter gene assay. The class given is cell-based.

Series [3] concerns the target T1, Signal transducer and activator of transcription 3. Nature of the series: Displacement of fluorescent peptide 5-FAM-G(pTyr)LPQTV-CONH2 from GST-tagged full-length human STAT3 preincubated for 60 mins followed by fluorescent peptide addition measured after 30 mins by fluorescence polarization assay. The method in brief: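 Full-length GST-STAT3 (100 nM) preincubated 60 min at room temperature with compound at various concentrations or vehicle, in 50 mM NaCl, 10 mM Hepes pH 7.5, 1 mM EDTA, 0.01% Triton X-100, 2 mM DTT. Labelled peptide then added to 10 nM final, 30 min room temperature. FP read with excitation 480, emission 535 (P and S pol).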

Series [4] addresses T2, Signal transducer and activator of transcription 1-alpha/beta (Homo sapiens). The series can be described thus: Displacement of fluorescent peptide 5-FAM-G(pTyr)YIKTE- CONH2 from GST-tagged human STAT1b preincubated for 60 mins followed by fluorescent peptide addition measured after 30 mins by fluorescence polarization assay. Put shortly: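 GST-tagged human STAT1b preincubated 60 min at room temperature with compound at various concentrations or vehicle in 50 mM NaCl, 10 mM Hepes pH 7.5, 1 mM EDTA, 0.01% Triton X-100, 2 mM DTT. Labelled peptide added to 10 nM final, 30 min room temperature. Fluorescence polarization read with excitation 480, emission 535.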

Series [5] relates to CD4-positive T cell. Nature of the series: Induction of polarization of C57BL/6 mouse spleen naive CD4+ lymphocytes into Th17 lymphocytes assessed as decrease in FoxP3 transcription at 50 uM. The format is functional, tissue-based.
Series [6] relates to MDA-MB-231. The series can be described thus: Cytotoxicity against human MDA-MB-231 cells transfected with STAT3C assessed as decrease in cell proliferation after 72 hrs by MTT assay. The class given is functional, cell-based.
The target in series [7] is T1, Signal transducer and activator of transcription 3. The settings on record: HeLa, 100 uM.
Series [8] relates to CD4-positive T cell. The series can be described thus: Induction of polarization of C57BL/6 mouse spleen naive CD4+ lymphocytes into Th17 lymphocytes assessed as decrease in ROR-gamma-t transcription at 50 uM. The format is functional, tissue-based.
Series [9] concerns the target T1, Signal transducer and activator of transcription 3. The settings on record: HeLa, 100 uM. The source holds these as a separate data set.
Another series has as its system PBL. Nature of the series: Induction IFN-gamma production in human PBL cells co-cultured with HT29 cells at 50 uM after 24 hrs by ELISA. The class given is functional, cell-based.
For series [10], the system named is MDA-MB-231. The series can be described thus: Cytotoxicity against human MDA-MB-231 cells assessed as decrease in cell proliferation after 72 hrs by MTT assay. The format is functional, cell-based.
For the next series, the system named is B9. Nature of the series: Cytotoxicity against mouse B9 cells assessed as decrease in cell proliferation at 50 uM after 72 hrs by MTT assay. The format is functional, cell-based.
Series [11] concerns the target T1, Signal transducer and activator of transcription 3. Nature of the series: Inhibition of STAT3 (unknown origin) expressed in Oncostatin M induced human HeLa cells incubated for 1 hr by luciferase reporter gene assay.
Series [12] relates to CD4-positive T cell. The series can be described thus: Induction of polarization of C57BL/6 mouse spleen naive CD4+ lymphocytes into Th1 lymphocytes assessed as decrease in Tbet transcription. The format is functional, tissue-based.
Series [13] concerns CD4-positive T cell. The series can be described thus: Induction of polarization of C57BL/6 mouse spleen naive CD4+ lymphocytes into Treg lymphocytes assessed as decrease in ROR-gamma-t transcription at 50 uM. The class given is functional, tissue-based.
The subject of series [14] is CD4-positive T cell. The series can be described thus: Induction of polarization of C57BL/6 mouse spleen naive CD4+ lymphocytes into Treg lymphocytes assessed as decrease in FoxP3 transcription at 50 uM. The format is functional, tissue-based.

T1 sequence (P40763 whole entry): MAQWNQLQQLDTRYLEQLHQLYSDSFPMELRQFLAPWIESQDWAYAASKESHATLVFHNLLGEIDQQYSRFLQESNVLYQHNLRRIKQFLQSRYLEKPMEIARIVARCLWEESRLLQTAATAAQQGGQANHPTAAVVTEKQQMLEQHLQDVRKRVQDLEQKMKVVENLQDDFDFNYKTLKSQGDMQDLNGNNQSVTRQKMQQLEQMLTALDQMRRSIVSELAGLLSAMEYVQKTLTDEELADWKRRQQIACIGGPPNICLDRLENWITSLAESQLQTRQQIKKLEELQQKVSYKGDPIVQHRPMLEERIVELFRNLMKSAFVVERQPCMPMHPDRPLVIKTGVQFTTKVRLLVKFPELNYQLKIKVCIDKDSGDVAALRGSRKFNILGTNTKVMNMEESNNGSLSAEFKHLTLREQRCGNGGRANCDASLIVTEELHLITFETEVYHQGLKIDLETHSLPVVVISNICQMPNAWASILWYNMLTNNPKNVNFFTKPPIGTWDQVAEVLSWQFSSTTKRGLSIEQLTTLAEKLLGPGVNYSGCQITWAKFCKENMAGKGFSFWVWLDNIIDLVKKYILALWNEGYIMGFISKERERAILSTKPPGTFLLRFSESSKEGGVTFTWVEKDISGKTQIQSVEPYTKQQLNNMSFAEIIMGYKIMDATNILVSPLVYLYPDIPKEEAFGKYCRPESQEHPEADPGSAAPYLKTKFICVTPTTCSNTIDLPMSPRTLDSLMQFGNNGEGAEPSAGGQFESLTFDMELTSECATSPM

On to `Brc1cc2c(cc1COc1ccc(-c3nn[nH]n3)cc1)OCO2`, for which the Activity entry in the series on HeLa is on record as “Toxic”. Also, the inhibition result in series [1] was “Active”.

For `COc1cc(C=O)cc(Cl)c1OCc1ccc([N+](=O)[O-])cc1`, the inhibition in series [2] amounted to 62.3%; in series [1], 66.4%. For the same compound, the result in series [3] and in [4] was Active.

With `CCOc1cc(/C=C(\C#N)C(=O)NC2CCCCC2C)ccc1OCC(=O)O` (stereo not drawn), the Activity entry in the series with HeLa is “Toxic”. The inhibition entry in series [1] was “Active”.

In the case of `COc1cc(CNCC(=O)O)cc(Cl)c1OCc1ccc([N+](=O)[O-])cc1`, the inhibition in series [2] worked out at 13.1%; in [1] it was 15.3%. Also, the result in series [4] was Active.

Turning to `COc1cc(NC#N)cc(Cl)c1OCc1ccc(C)cc1`, the inhibition in series [2] turned out to be 10.8%; in [1], 50.2%. Also, the result in series [3] was inactive. In series [4], the result was Active.

Turning to `COc1cc(CNc2nn[nH]n2)cc(Cl)c1OCc1ccc(C)cc1`, the values for the inhibition in series [2] and in [1] were 11.1% and 53.9%, respectively. Besides, the result in series [3] was Active. In series [4], the outcome was inactive.

As to `COc1cc(CNc2nn[nH]n2)cc(Cl)c1OCc1ccc([N+](=O)[O-])cc1`, the result (with CD4-positive T cell [5]; in the series on CD4-positive T cell [8]; in series [3]; in the series on PBL; in the series with CD4-positive T cell [13]; with CD4-positive T cell [14]) was Active. In addition, the inhibition in series [2] came to 15.7%; in series [1], 70.2%. For the same compound, the result (in the series with MDA-MB-231 [6]; in the series with CD4-positive T cell [12]; in series [4]) was inactive. In addition, the inhibition entry in series [7] and in [9] was “Active” in each case. The Activity entry with MDA-MB-231 [10] and in the series on B9 was “Dose-dependent effect” in each case. This compound also displayed an IC50 in series [11] of 25.7 µM.

As to `COc1cc(C=O)cc(Cl)c1OCc1ccc(C)cc1`, the inhibition in series [2] was determined as 31.4%; in series [1] it was 52.4%. In addition, the outcome in series [3] and in series [4] was Active.

For `COc1cc(CNC#N)cc(Cl)c1OCc1ccc([N+](=O)[O-])cc1`, the inhibition came to 48.8% in series [2] and 91.8% in series [1]. Moreover, the outcome in [3] and in series [4] was Active.
